Screens from PubChem BioAssay.
CHOP UPR activ: activators of apoptotic CHOP UPR arm, primary screen, cell-based, CHO-CHOP luciferase reporter, luminescence, uHTS. UPR activation; percent of tunicamycin response over DMSO baseline. activation, % at 10 µM. actives 0.34% (n = 330,000);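 active = at 10 µM dose, activation of 40% or more, normalized to positive control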;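 also: 100% = tunicamycin at 10 µg/mL and 0% = DMSO alone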
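System: CHO-CHOP luciferase reporter cell line | Buffer or medium: F12 medium containing 10% fetal bovine serum | Doses: One dose, 10 µM in 0.5% DMSO | Times: 6 h compound exposure at 37 °C after overnight seeding | Signal: Luciferase luminescence | Read-out: % activation vs tunicamycin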
HCV NS3 hel inh: inhibitors of HCV NS3 helicase, primary screen, biochemical, Cy5 molecular beacon fluorescence; Hepatitis C virus NS3 helicase; NS3 helicase DNA unwinding; inhibition, % at 10.9 µM; actives 0.56% (n = 290,000); AID 1800, 2009;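 active = inhibition above the mean of all tested compounds plus 3 SD, set per campaign, cut at about 35% in these data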;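 also: 0% = DMSO wells and 100% = thioflavine S control wells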
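assay system = NS3 helicase fragment of HCV | buffer or medium = MOPS pH 6.5, MgCl2, DTT, Tween20, BSA | timing = 60 min unwinding reaction at 25 °C after ATP addition | signal = Cy5 beacon fluorescence read at start and 1 h | read-out basis = % inhibition of unwinding | control set = low DMSO, high thioflavine S at 110 µM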
M18AAP inhibitor: PfM18AAP inhibitors, malaria aminopeptidase, primary screen, biochemical, QFRET, recombinant enzyme; H-Glu-NHMec fluorogenic cleavage; inhibition, % at 7.35 µM; actives 1.2% (n = 290,000); AID 1822, 2009;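 active = inhibition above the campaign mean inhibition over all tested compounds plus 3 SD, cut at about 28% in these data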;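 also: 0% = plate median of test compound wells and 100% = 2 mM ZnCl2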
XBP1 UPR activ: activators of adaptive XBP1 UPR arm, primary screen, cell-based, CHO-XBP1 luciferase reporter, luminescence, uHTS; IRE1-XBP1 UPR activation; percent of tunicamycin response, DMSO as zero; activation, % at 20 µM; actives 0.33% (n = 330,000);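 active = versus positive control, 20 µM dose yields 30% or more activation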;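 also: 100% = tunicamycin at 10 µg/mL and 0% = DMSO only wells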
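Material: CHO-XBP1 cells stably carrying IRE1-XBP1-driven luciferase reporter / Amount: 1000 cells per well / Compound: 20 µM, 1% DMSO / Times: 6 h treatment, 37 °C / Detection: luciferase luminescence / Measure: % activation of reporter signal versus tunicamycin and DMSO controls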
CHOP inhibitor: inhibitors of CHOP promoter induction, primary screen, cell-based, unfolded protein response, luciferase reporter; CHO-K1 CHOP-promoter luciferase, tunicamycin-induced, 15-18 h; inhibition, % at 10 µM; actives 3.8% (n = 220,000);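 active = compounds that reduced the stress-induced luciferase reporter signal by more than about 70% of percent inhibition, limit read from the data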;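 also: 0% = tunicamycin plus vehicle and 100% = wells without tunicamycin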
p97 inhibitor: inhibitors of human p97 ATPase, primary screen, biochemical; Transitional endoplasmic reticulum ATPase (Homo sapiens), P55072; recombinant p97 ATPase, Kinase-Glo ATP luminescence, 3 h; inhibition, % at 8 µM; actives 0.42% (n = 220,000); in the data active = inhibition above about 15%;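 also: 0% = DMSO vehicle and 100% = wells lacking enzyme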
Target sequence (P55072 whole entry, looked up): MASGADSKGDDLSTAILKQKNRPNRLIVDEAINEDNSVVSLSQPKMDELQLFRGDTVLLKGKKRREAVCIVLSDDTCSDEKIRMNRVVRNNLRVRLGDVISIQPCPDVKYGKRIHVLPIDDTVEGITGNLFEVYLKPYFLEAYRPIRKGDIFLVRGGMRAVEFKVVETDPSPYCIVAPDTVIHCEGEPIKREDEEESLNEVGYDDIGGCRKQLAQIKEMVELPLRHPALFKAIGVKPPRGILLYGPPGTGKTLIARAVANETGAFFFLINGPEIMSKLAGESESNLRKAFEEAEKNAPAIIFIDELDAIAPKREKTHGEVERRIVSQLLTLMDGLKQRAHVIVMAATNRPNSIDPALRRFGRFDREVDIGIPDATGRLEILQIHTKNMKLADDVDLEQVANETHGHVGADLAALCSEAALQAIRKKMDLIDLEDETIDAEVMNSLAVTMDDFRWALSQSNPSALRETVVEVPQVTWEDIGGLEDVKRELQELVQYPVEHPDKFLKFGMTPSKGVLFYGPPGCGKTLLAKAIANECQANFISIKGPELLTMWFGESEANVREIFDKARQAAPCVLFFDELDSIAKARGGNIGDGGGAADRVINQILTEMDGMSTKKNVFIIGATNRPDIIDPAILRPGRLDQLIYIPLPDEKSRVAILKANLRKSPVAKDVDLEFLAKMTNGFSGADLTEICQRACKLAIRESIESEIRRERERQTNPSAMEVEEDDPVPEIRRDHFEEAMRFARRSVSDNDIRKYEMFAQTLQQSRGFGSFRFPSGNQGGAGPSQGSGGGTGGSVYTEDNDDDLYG
UPR CHOP confirm: activators of apoptotic CHOP UPR arm, confirmation, cell-based, CHO-CHOP luciferase reporter, single concentration | actives 64% (n = 1,000) | activation, % at 10 µM | AID 463112, 2010 | CHO-CHOP cells, CHOP-luciferase reporter luminescence; percent of tunicamycin response, DMSO as zero | shares compounds with CHOP UPR activ; in the data active = activation above about 33%;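 also: 0% = DMSO wells and 100% = tunicamycin 10 µg/mL wells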
An asterisk follows results filed as active; . = no result given. The list is not random: actives were taken first. Their share in the collection is about 4.5%.

SMILES	CHOP UPR activ	HCV NS3 hel inh	M18AAP inhibitor	XBP1 UPR activ	CHOP inhibitor	p97 inhibitor	UPR CHOP confirm
COc1ccccc1Nc1nc(-c2sc(N)nc2C)cs1	0	17	18	-4	.	.	.
COCC1CCN(C(=O)c2ccc(OC3CCN(Cc4ccccn4)CC3)cc2)C1 (centres undefined)	2	3	-12	-1	.	.	.
Cc1ccc(-c2csc(NC(=S)NC(=O)c3cccs3)n2)cc1	3	2	2	0	15	4	.
COC(=O)c1cc(=O)n(CCc2ccc(OC)c(OC)c2)c(=Nc2ccc(F)c(Cl)c2)s1	41*	5	0	13	-22	0	63*
COc1ccc(/C=C/C(=O)c2ccc(C(=O)/C=C/c3ccc(OC)c(OC)c3)cc2)cc1OC	84*	-2	3	5	.	.	138*
CCOC(=O)c1c(NC(=O)c2ccco2)n(C2CCCCC2)c2nc3ccccc3nc12	40*	5	4	5	40	7	0
CC(C)[C@]1(c2ccccc2)ON(c2ccccc2C(F)(F)F)C1=O	-2	.	.	-4	.	.	.
CC1(C)CC(=O)C2=C(C1)N=c1s/c(=C/c3ccc(F)c(F)c3)c(=O)n1C2c1ccc(F)cc1 (centres undefined)	40*	-2	-16	2	-25	2	29
CCN(CC)CC(=O)Nc1sc(C)cc1C(=O)c1ccccc1	-1	0	3	-2	.	.	.
CCc1nnc(NC(=O)c2nc(S(=O)(=O)Cc3ccc(C)cc3)ncc2Cl)s1	51*	1	-6	-7	.	.	38*
C=C(C(=O)c1ccccc1)C(C(=C)C(=O)c1ccccc1)c1ccc(OC)cc1	62*	8	2	0	56	-13	65*
COc1ccc(OC)c(/C=C/C(=O)N2C(=O)c3cccc(N)c3C2=O)c1	53*	16	-3	2	90*	-1	62*
O=C1CCCC2=C1C(c1cccs1)Nc1ccc3ncccc3c12 (centres undefined)	3	5	3	-2	-52	4	.
Cc1ccc(NC(=O)CN2C(=O)NC(C)(C3CC3)C2=O)c(C)c1 (centres undefined)	70*	.	.	-2	.	.	-1
CCOC(=O)C1=C(CS(=O)(=O)c2ccc(F)cc2)NC(=O)NC1c1cc(OC)c(O)c(OC)c1 (centres undefined)	1	-5	12	-4	.	.	.
COc1ccc(N=C2S/C(=C\c3ccc(N4CCOCC4)o3)C(=O)N2CCc2c[nH]c3ccccc23)cc1	139*	20	-8	-7	37	4	73*
Cc1cc(C)cc(N(CCC#N)C(=O)CSc2nc3ccccc3c(=O)[nH]2)c1	0	.	.	-5	.	.	.
CC(=O)n1cc(C(C[N+](=O)[O-])SCCN)c2ccccc21 (centres undefined)	138*	-9	4	5	-1	10	-4
Cc1cc(C)n(CCc2nc(-c3ccco3)cs2)n1	0	12	-11	-4	14	-1	.
CC(C#N)(NC(=O)CN1CCN(S(=O)(=O)c2ccc(Br)cc2Cl)CC1)C1CC1 (centres undefined)	1	.	.	-2	.	.	.
Cc1ccc(NC(=O)c2cnc(SCC(=O)NCC3CCCO3)n(C)c2=O)cc1C (centres undefined)	51*	.	.	-4	.	.	24
Fc1ccc(CSc2ncnc3scc(-c4ccccc4)c23)cc1	0	2	-3	0	28	4	.
COc1cccc2sc(Nc3nc(-c4ccccn4)cs3)nc12	624*	-30	23	9	.	5	425*
CCCC(=O)Nc1ccc(C2C(=O)c3ccccc3C2=O)cc1	-4	9	5	-6	.	.	.
CCOc1ccccc1C(=O)Nc1cc(OC)ccc1OC	0	11	7	5	39	3	.
SMILES	CHOP UPR activ	HCV NS3 hel inh	M18AAP inhibitor	XBP1 UPR activ	CHOP inhibitor	p97 inhibitor	UPR CHOP confirm
N#Cc1ccsc1NC(=O)CSc1ncn[nH]1	-1	5	27	-2	8	2	.
CCOC(=O)c1c(NC(=O)CSc2nnnn2-c2ccc(OC)cc2)sc(C)c1C	57*	8	-30	1	40	1	1
CCOc1ccc2nc(COC(=O)c3cccc([N+](=O)[O-])c3)c(C(C)=O)[n+]([O-])c2c1	1	-1	0	-3	11	3	.
CCC(CC)c1nnc(NC(=O)CCNC(=O)c2ccccc2Cl)s1	0	-4	0	1	6	2	.
O=C(NCc1ccc2c(c1)OCO2)c1nc(S(=O)(=O)Cc2ccccc2F)ncc1Cl	43*	-5	-17	-9	.	.	18
O=S(=O)(c1ccc(S(=O)(=O)N2CCCC3(CCCCC3)C2)cc1)N1CCCCC1	52*	7	-1	20	33	-1	2
CCCCc1nc(N2CCOCC2)c(C#N)c2c1COC(C)(C)C2	0	-2	-3	-1	1	-3	.
CSCCC(NC(=O)c1ccccc1Cl)C(=O)NCCc1ccccn1 (centres undefined)	-1	.	.	0	.	.	.
COc1ccc(C2C3=C(CC(C)(C)CC3=O)Oc3ncn(Cc4ccco4)c(=N)c32)cc1 (centres undefined)	44*	-5	8	0	38	0	0
CCOC(=O)N1CCN(Cc2cc(Cl)c3cccnc3c2O)CC1	105*	1	3	19	83*	-3	116*
Cc1ccc(NC(=O)c2c(F)cccc2Cl)cc1S(=O)(=O)N1CCOCC1	-2	.	.	3	.	.	.
O=S(=O)(NC(=S)c1ccccc1)c1ccccc1	0	.	.	-3	.	.	.
COC(=O)c1[nH]nc(-c2ccccc2)c1-c1ccccc1	-2	.	.	0	.	.	.
CCOC(=O)c1c(C)oc2c1c(C(c1cccnc1)N1CCCCC1)c(O)c1ccccc12 (centres undefined)	114*	-2	-2	11	17	2	182*
O=C1/C(=C/c2ccccc2[N+](=O)[O-])COc2ccccc21	173*	-12	14	-1	95*	6	85*
CCNC(=S)N1CCN(C(=O)C(Cc2ccccc2)NC(C)=O)CC1 (centres undefined)	52*	11	-2	-4	-5	-5	0
CCC(=O)N1CCN(c2ccc(NC(=O)c3cc4ccccc4o3)cc2Cl)CC1	-2	6	5	-7	.	2	.
